Experimental data reported in ChEMBL document CHEMBL5058577, “EUbOPEN Chemogenomics Library 2 (Multiplex)” (2022).

System: Fibroblast
Assay: Multiplex assay against human fibroblast
Format: toxicity, cell-based
Outline: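 Four dyes were applied at seeding to live cells: Hoechst33342, BioTracker Green Microtubule Cytoskeleton Dye, MitoTracker Red and Annexin V Alexa Fluor 680. Imaging after compound addition used a CQ1 microscope at 37°C and 5% CO2. CellPathfinder machine-learning gating then sorted cells into Hoechst high-intensity objects or normal cells, normal cells into healthy, pyknosed or fragmented nuclei, and pyknosed cells into mitotic or apoptotic, with tubulin, mitochondrial-mass and membrane-permeability phenotypes given as per cents of healthy-nucleus cells.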

[1] = 12 h, 1 µM, compound concentration 1 uM, replicate 1
[2] = 12 h, 1 µM, compound concentration 1 uM, replicate 2
[3] = 12 h, 10 µM, compound concentration 10 uM, replicate 1
[4] = 12 h, 10 µM, compound concentration 10 uM, replicate 2
[5] = 24 h, 1 µM, compound concentration 1 uM, replicate 1
[6] = 24 h, 1 µM, compound concentration 1 uM, replicate 2
[7] = 24 h, 10 µM, compound concentration 10 uM, replicate 1
[8] = 24 h, 10 µM, compound concentration 10 uM, replicate 2
[9] = 48 h, 1 µM, compound concentration 1 uM, replicate 1
[10] = 48 h, 1 µM, compound concentration 1 uM, replicate 2
[11] = 48 h, 10 µM, compound concentration 10 uM, replicate 1
[12] = 48 h, 10 µM, compound concentration 10 uM, replicate 2

COc1ccc2[nH]c(I)c(CCNC(C)=O)c2c1 [IODOMELATONIN]
Population Apoptotic (%) [1]: 53% | Population Fragmented Nuclei (%) [1]: 15% | Population Healthy Nuclei (%) [1]: 64% | Population Hoechst High Intensity Objects (%) [1]: 2% | Population Membrane Permeable-Phenotype (%) [1]: 4% | Population Mitochondria Different-Phenotype (%) [1]: 4% | Population Mitotic Cells (%) [1]: 46% | Population Normal (%) [1]: 97% | Population Pyknosed Nuclei (%) [1]: 19% | Population Tubulin-Different-Phenotype (%) [1]: 28% | Total Cell Count [1]: 137 | Population Apoptotic (%) [2]: 32% | Population Fragmented Nuclei (%) [2]: 23% | Population Healthy Nuclei (%) [2]: 60% | Population Hoechst High Intensity Objects (%) [2]: 5% | Population Membrane Permeable-Phenotype (%) [2]: 7% | Population Mitochondria Different-Phenotype (%) [2]: 3% | Population Mitotic Cells (%) [2]: 68% | Population Normal (%) [2]: 94% | Population Pyknosed Nuclei (%) [2]: 15% | Population Tubulin-Different-Phenotype (%) [2]: 33% | Total Cell Count [2]: 173 | Population Apoptotic (%) [3]: 35% | Population Fragmented Nuclei (%) [3]: 14% | Population Healthy Nuclei (%) [3]: 64% | Population Hoechst High Intensity Objects (%) [3]: 2% | Population Membrane Permeable-Phenotype (%) [3]: 2% | Population Mitochondria Different-Phenotype (%) [3]: 6% | Population Mitotic Cells (%) [3]: 64% | Population Normal (%) [3]: 97% | Population Pyknosed Nuclei (%) [3]: 21% | Population Tubulin-Different-Phenotype (%) [3]: 20% | Total Cell Count [3]: 148 | Population Apoptotic (%) [4]: 30% | Population Fragmented Nuclei (%) [4]: 38% | Population Healthy Nuclei (%) [4]: 44% | Population Hoechst High Intensity Objects (%) [4]: 3% | Population Membrane Permeable-Phenotype (%) [4]: 5% | Population Mitochondria Different-Phenotype (%) [4]: 0% | Population Mitotic Cells (%) [4]: 69% | Population Normal (%) [4]: 96% | Population Pyknosed Nuclei (%) [4]: 17% | Population Tubulin-Different-Phenotype (%) [4]: 43% | Total Cell Count [4]: 157 | Population Apoptotic (%) [5]: 62% | Population Fragmented Nuclei (%) [5]: 16% | Population Healthy Nuclei (%) [5]: 63% | Population Hoechst High Intensity Objects (%) [5]: 0% | Population Membrane Permeable-Phenotype (%) [5]: 0% | Population Mitochondria Different-Phenotype (%) [5]: 7% | Population Mitotic Cells (%) [5]: 37% | Population Normal (%) [5]: 99% | Population Pyknosed Nuclei (%) [5]: 20% | Population Tubulin-Different-Phenotype (%) [5]: 27% | Total Cell Count [5]: 134 | Population Apoptotic (%) [6]: 57% | Population Fragmented Nuclei (%) [6]: 26% | Population Healthy Nuclei (%) [6]: 57% | Population Hoechst High Intensity Objects (%) [6]: 5% | Population Membrane Permeable-Phenotype (%) [6]: 6% | Population Mitotic Cells (%) [6]: 42% | Population Normal (%) [6]: 94% | Population Pyknosed Nuclei (%) [6]: 15% | Population Tubulin-Different-Phenotype (%) [6]: 39% | Total Cell Count [6]: 176 | Population Apoptotic (%) [7]: 35% | Population Fragmented Nuclei (%) [7]: 16% | Population Healthy Nuclei (%) [7]: 58% | Population Hoechst High Intensity Objects (%) [7]: 2% | Population Membrane Permeable-Phenotype (%) [7]: 1% | Population Mitochondria Different-Phenotype (%) [7]: 4% | Population Mitotic Cells (%) [7]: 64% | Population Normal (%) [7]: 97% | Population Pyknosed Nuclei (%) [7]: 24% | Population Tubulin-Different-Phenotype (%) [7]: 30% | Total Cell Count [7]: 143 | Population Apoptotic (%) [8]: 24% | Population Fragmented Nuclei (%) [8]: 38% | Population Healthy Nuclei (%) [8]: 41% | Population Hoechst High Intensity Objects (%) [8]: 4% | Population Membrane Permeable-Phenotype (%) [8]: 10% | Population Mitochondria Different-Phenotype (%) [8]: 1% | Population Mitotic Cells (%) [8]: 75% | Population Normal (%) [8]: 95% | Population Pyknosed Nuclei (%) [8]: 20% | Population Tubulin-Different-Phenotype (%) [8]: 40% | Total Cell Count [8]: 149 | Population Apoptotic (%) [9]: 76% | Population Fragmented Nuclei (%) [9]: 16% | Population Healthy Nuclei (%) [9]: 64% | Population Hoechst High Intensity Objects (%) [9]: 3% | Population Membrane Permeable-Phenotype (%) [9]: 0% | Population Mitochondria Different-Phenotype (%) [9]: 4% | Population Mitotic Cells (%) [9]: 23% | Population Normal (%) [9]: 96% | Population Pyknosed Nuclei (%) [9]: 18% | Population Tubulin-Different-Phenotype (%) [9]: 22% | Total Cell Count [9]: 147 | Population Apoptotic (%) [10]: 42% | Population Fragmented Nuclei (%) [10]: 30% | Population Healthy Nuclei (%) [10]: 55% | Population Hoechst High Intensity Objects (%) [10]: 4% | Population Membrane Permeable-Phenotype (%) [10]: 5% | Population Mitochondria Different-Phenotype (%) [10]: 0% | Population Mitotic Cells (%) [10]: 57% | Population Normal (%) [10]: 95% | Population Pyknosed Nuclei (%) [10]: 13% | Population Tubulin-Different-Phenotype (%) [10]: 40% | Total Cell Count [10]: 163 | Population Apoptotic (%) [11]: 60% | Population Fragmented Nuclei (%) [11]: 29% | Population Healthy Nuclei (%) [11]: 56% | Population Hoechst High Intensity Objects (%) [11]: 7% | Population Membrane Permeable-Phenotype (%) [11]: 1% | Population Mitochondria Different-Phenotype (%) [11]: 1% | Population Mitotic Cells (%) [11]: 40% | Population Normal (%) [11]: 92% | Population Pyknosed Nuclei (%) [11]: 13% | Population Tubulin-Different-Phenotype (%) [11]: 22% | Total Cell Count [11]: 159 | Population Apoptotic (%) [12]: 38% | Population Fragmented Nuclei (%) [12]: 48% | Population Healthy Nuclei (%) [12]: 38% | Population Hoechst High Intensity Objects (%) [12]: 2% | Population Membrane Permeable-Phenotype (%) [12]: 10% | Population Mitochondria Different-Phenotype (%) [12]: 5% | Population Mitotic Cells (%) [12]: 61% | Population Normal (%) [12]: 98% | Population Pyknosed Nuclei (%) [12]: 12% | Population Tubulin-Different-Phenotype (%) [12]: 57% | Total Cell Count [12]: 150

CCCCCCNC(=O)Nc1ccc(S(=O)(=O)Nc2ccc(CCNC[C@H](O)COc3ccc(O)cc3)cc2)cc1 [L-755507]
Population Apoptotic (%) [1]: 40% | Population Fragmented Nuclei (%) [1]: 27% | Population Healthy Nuclei (%) [1]: 59% | Population Hoechst High Intensity Objects (%) [1]: 1% | Population Membrane Permeable-Phenotype (%) [1]: 3% | Population Mitochondria Different-Phenotype (%) [1]: 6% | Population Mitotic Cells (%) [1]: 60% | Population Normal (%) [1]: 98% | Population Pyknosed Nuclei (%) [1]: 12% | Population Tubulin-Different-Phenotype (%) [1]: 34% | Total Cell Count [1]: 198 | Population Apoptotic (%) [2]: 46% | Population Fragmented Nuclei (%) [2]: 21% | Population Hoechst High Intensity Objects (%) [2]: 3% | Population Mitochondria Different-Phenotype (%) [2]: 3% | Population Mitotic Cells (%) [2]: 53% | Population Normal (%) [2]: 96% | Population Pyknosed Nuclei (%) [2]: 19% | Population Tubulin-Different-Phenotype (%) [2]: 36% | Total Cell Count [2]: 160 | Population Apoptotic (%) [3]: 45% | Population Fragmented Nuclei (%) [3]: 17% | Population Healthy Nuclei (%) [3]: 72% | Population Hoechst High Intensity Objects (%) [3]: 5% | Population Membrane Permeable-Phenotype (%) [3]: 0% | Population Mitochondria Different-Phenotype (%) [3]: 10% | Population Mitotic Cells (%) [3]: 54% | Population Normal (%) [3]: 94% | Population Pyknosed Nuclei (%) [3]: 10% | Population Tubulin-Different-Phenotype (%) [3]: 47% | Total Cell Count [3]: 218 | Population Apoptotic (%) [4]: 42% | Population Fragmented Nuclei (%) [4]: 34% | Population Healthy Nuclei (%) [4]: 48% | Population Membrane Permeable-Phenotype (%) [4]: 1% | Population Mitochondria Different-Phenotype (%) [4]: 19% | Population Mitotic Cells (%) [4]: 57% | Population Pyknosed Nuclei (%) [4]: 17% | Population Tubulin-Different-Phenotype (%) [4]: 64% | Total Cell Count [4]: 172 | Population Apoptotic (%) [5]: 31% | Population Fragmented Nuclei (%) [5]: 26% | Population Healthy Nuclei (%) [5]: 63% | Population Hoechst High Intensity Objects (%) [5]: 1% | Population Membrane Permeable-Phenotype (%) [5]: 0% | Population Mitochondria Different-Phenotype (%) [5]: 3% | Population Mitotic Cells (%) [5]: 68% | Population Normal (%) [5]: 98% | Population Pyknosed Nuclei (%) [5]: 9% | Population Tubulin-Different-Phenotype (%) [5]: 27% | Total Cell Count [5]: 196 | Population Apoptotic (%) [6]: 39% | Population Healthy Nuclei (%) [6]: 59% | Population Hoechst High Intensity Objects (%) [6]: 2% | Population Membrane Permeable-Phenotype (%) [6]: 3% | Population Mitochondria Different-Phenotype (%) [6]: 12% | Population Mitotic Cells (%) [6]: 60% | Population Normal (%) [6]: 97% | Population Pyknosed Nuclei (%) [6]: 13% | Population Tubulin-Different-Phenotype (%) [6]: 44% | Total Cell Count [6]: 176 | Population Apoptotic (%) [7]: 72% | Population Fragmented Nuclei (%) [7]: 21% | Population Healthy Nuclei (%) [7]: 70% | Population Hoechst High Intensity Objects (%) [7]: 8% | Population Membrane Permeable-Phenotype (%) [7]: 0% | Population Mitochondria Different-Phenotype (%) [7]: 8% | Population Mitotic Cells (%) [7]: 27% | Population Normal (%) [7]: 91% | Population Pyknosed Nuclei (%) [7]: 8% | Population Tubulin-Different-Phenotype (%) [7]: 38% | Total Cell Count [7]: 232 | Population Apoptotic (%) [8]: 50% | Population Fragmented Nuclei (%) [8]: 38% | Population Healthy Nuclei (%) [8]: 51% | Population Hoechst High Intensity Objects (%) [8]: 4% | Population Membrane Permeable-Phenotype (%) [8]: 3% | Population Mitochondria Different-Phenotype (%) [8]: 19% | Population Mitotic Cells (%) [8]: 50% | Population Normal (%) [8]: 95% | Population Pyknosed Nuclei (%) [8]: 9% | Population Tubulin-Different-Phenotype (%) [8]: 65% | Total Cell Count [8]: 168 | Population Apoptotic (%) [9]: 62% | Population Fragmented Nuclei (%) [9]: 28% | Population Healthy Nuclei (%) [9]: 63% | Population Hoechst High Intensity Objects (%) [9]: 3% | Population Membrane Permeable-Phenotype (%) [9]: 0% | Population Mitochondria Different-Phenotype (%) [9]: 4% | Population Mitotic Cells (%) [9]: 37% | Population Normal (%) [9]: 96% | Population Pyknosed Nuclei (%) [9]: 8% | Population Tubulin-Different-Phenotype (%) [9]: 31% | Total Cell Count [9]: 201 | Population Apoptotic (%) [10]: 53% | Population Fragmented Nuclei (%) [10]: 33% | Population Healthy Nuclei (%) [10]: 58% | Population Hoechst High Intensity Objects (%) [10]: 4% | Population Membrane Permeable-Phenotype (%) [10]: 1% | Population Mitochondria Different-Phenotype (%) [10]: 6% | Population Mitotic Cells (%) [10]: 46% | Population Normal (%) [10]: 95% | Population Tubulin-Different-Phenotype (%) [10]: 33% | Total Cell Count [10]: 170 | Population Apoptotic (%) [11]: 79% | Population Fragmented Nuclei (%) [11]: 19% | Population Healthy Nuclei (%) [11]: 69% | Population Hoechst High Intensity Objects (%) [11]: 6% | Population Membrane Permeable-Phenotype (%) [11]: 1% | Population Mitochondria Different-Phenotype (%) [11]: 8% | Population Mitotic Cells (%) [11]: 20% | Population Normal (%) [11]: 93% | Population Pyknosed Nuclei (%) [11]: 10% | Population Tubulin-Different-Phenotype (%) [11]: 49% | Total Cell Count [11]: 240 | Population Apoptotic (%) [12]: 71% | Population Fragmented Nuclei (%) [12]: 42% | Population Healthy Nuclei (%) [12]: 53% | Population Hoechst High Intensity Objects (%) [12]: 3% | Population Membrane Permeable-Phenotype (%) [12]: 5% | Population Mitochondria Different-Phenotype (%) [12]: 11% | Population Mitotic Cells (%) [12]: 28% | Population Normal (%) [12]: 96% | Population Pyknosed Nuclei (%) [12]: 3% | Population Tubulin-Different-Phenotype (%) [12]: 55% | Total Cell Count [12]: 184
